Assay outcomes as filed in PubChem.
Pemphigus Ab inh: inhibitors of pemphigus antibody binding to DSG3, primary screen, biochemical, bead-based, flow cytometry, scFv-GFP; binding (percent of control), % at 10 µM; AID 588358, 2011; DSG3-coupled beads, scFv-anti-DSG3-GFP binding; active compounds read low; 0.48% of 310,000 active; Desmoglein-3 (Homo sapiens), P32926;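 active = binding more than 3 SD below its plate's average and above zero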;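 also: hits lower antibody fragment binding to DSG3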
NadD block: inhibitors of S. aureus NadD, primary screen, biochemical, colorimetric, uHTS. purified NadD enzyme, colorimetric absorbance read-out. inhibition, % at 20 µM. 0.78% of 360,000 active. AID 602399, 2012; in the data active = inhibition above about 26%
HCV core dimer: inhibitors of HCV core protein dimerization, primary screen, biochemical, TR-FRET, high-throughput. TR-FRET GST/Flag-core106 dimerization, 1536-well. inhibition, % at 5 µM. 0.33% of 300,000 active. AID 1899, 2009;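 active = inhibition above the mean of all tested compounds plus 3 SD, set per screening campaign, cut at about 45% in these data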
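Assay system: tagged HCV core106 pair (GST and Flag); medium: KF-containing HEPES buffer, pH 7.45, DTT, CHAPS, BSA; also added: Eu donor and XL665 acceptor anti-tag antibodies; dosing: 5 µM single dose; timing: compound-protein-antibody incubation 4 h at 22.5 °C; signal: TR-FRET 671 and 617 nm emission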
Rce1 inh: yeast Rce1p protease inhibitors, primary screen, biochemical, fluorescence, cell-free homogeneous | AID 2563, 2010 | 0.27% of 290,000 active | CAAX prenyl protease 2 (Saccharomyces cerevisiae (strain ATCC 204508 / S288c)), Q03530 | yeast membranes, quenched prenylated peptide cleavage fluorescence | calls only;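 active = fall in fluorescence gain of 50% or more versus controls, with final raw signal at or below 3038400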;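 also: plate controls were neutral control wells for no effect and wells lacking membranes for full effect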
Target sequence (Q03530 whole entry, looked up): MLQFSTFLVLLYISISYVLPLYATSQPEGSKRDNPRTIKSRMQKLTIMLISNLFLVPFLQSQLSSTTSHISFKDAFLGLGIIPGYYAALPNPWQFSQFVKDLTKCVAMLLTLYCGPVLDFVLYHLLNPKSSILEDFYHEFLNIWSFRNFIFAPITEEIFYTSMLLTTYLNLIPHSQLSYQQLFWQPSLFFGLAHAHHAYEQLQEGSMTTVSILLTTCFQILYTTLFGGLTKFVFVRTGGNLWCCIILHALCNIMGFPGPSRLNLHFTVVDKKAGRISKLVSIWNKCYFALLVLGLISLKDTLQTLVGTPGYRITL
TbMetRS inhib: T. brucei MetRS inhibitors, primary screen, biochemical, luminescence | methionyl-tRNA synthetase (Trypanosoma brucei brucei) | purified T. brucei MetRS, ATP depletion, Kinase-Glo luminescence | inhibition, % at 11.9 µM | 0.4% of 360,000 active | AID 624268, 2012;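 active = inhibition above a per-plate cutoff of the control wells' mean inhibition plus 3 SD, cut at about 5.5% in these data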;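 also: 0% = DMSO wells median and 100% = median of wells with control inhibitor compound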
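Test system: purified T. brucei MetRS enzyme. Also added: ATP, methionine and E. coli bulk tRNA substrates. Compound: 11.9 µM single point. Schedule: 15 min enzyme-compound preincubation, 2 h reaction, 10 min detection, 25 °C. Signal: luciferase luminescence of residual ATP, Kinase-Glo. Evaluation: percent inhibition versus plate control medians. Controls: DMSO wells, low control.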
Tb MetRS conf: T. brucei MetRS inhibitors, confirmation, biochemical, luminescence; shares compounds with TbMetRS inhib; T. brucei MetRS enzyme, luminescence (ATP depletion); inhibition, % at 11.9 µM; 93% of 1,400 active; AID 624412, 2012; in the data active = inhibition above about 7%
Jurkat cytotox: Jurkat T cell cytotoxicity, cytotoxicity control for T. brucei MetRS inhibitor project, luminescence, high throughput. Jurkat cells viability, ATP luminescence. inhibition, % at 8.3 µM. shares compounds with TbMetRS inhib. 12% of 1,400 active; in the data active = inhibition above about 15%;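 also: 0% = vehicle and 100% = reference inhibitor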
TbMetRS FP orth: T. brucei MetRS inhibitors, orthogonal assay for T. brucei MetRS inhibitor project, biochemical, fluorescence polarization; shares compounds with TbMetRS inhib; inhibition, % at 11.9 µM; 44% of 1,400 active; purified T. brucei MetRS; in the data active = inhibition above about 17%;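 also: 0% = vehicle wells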
Numbers without * were called inactive; i = inactive; nt = no result shown. A selection: hits, their analogues and other compounds. The true share with any hit is near 1.9%.

SMILES	Pemphigus Ab inh	NadD block	HCV core dimer	Rce1 inh	TbMetRS inhib	Tb MetRS conf	Jurkat cytotox	TbMetRS FP orth
Cc1c(C=O)c2ccccc2n1Cc1ccccc1F	107.6	6.2	6.2	i	-0.8	nt	nt	nt
Cc1ccc(NC(=O)CN2C(=O)CN=C(c3ccccc3)c3cc(Cl)ccc32)cc1	97.3	0.0	1.4	i	58.7*	80.6*	5.7	53.0*
CCCC1(CCC)C(=O)NC(=Nc2ccccc2)NC1=O	99.2	2.1	-2.4	i	12.0*	18.7*	-6.3	7.4
Cc1noc(C)c1COc1ccc(C(=O)NCC2(N(C)C)CCCCC2)cc1	103.5	-1.1	nt	nt	-0.1	nt	nt	nt
Clc1ccc(COC(Cn2ccnc2)c2ccc(Cl)cc2Cl)c(Cl)c1 (stereo not given)	104.0	19.0	13.8	i	42.5*	58.4*	13.5	46.1*
CCn1nc(/C=C/c2ccccc2)nc2c(=O)n(C)c(=O)nc1-2	nt	1.0	nt	i	17.6*	36.5*	56.7*	6.0
CSC(=Nc1ccccc1)c1c(O)n(C)c(=O)n(C)c1=O	101.5	2.5	0.3	i	-0.6	nt	nt	nt
Nc1nc(N)c2cnnn2n1	92.0	-2.8	nt	nt	0.0	nt	nt	nt
COc1ccc2c(c1)[nH]c1c(C)nccc12	114.1	-3.3	2.2	nt	0.0	nt	nt	nt
O=C1NC(=O)C(=Cc2ccc(N3CCN(C(=O)c4ccccc4)CC3)c([N+](=O)[O-])c2)C(=O)N1	105.3	11.0	9.9	i	12.9*	18.5*	0.7	4.9
Cc1nccc2c1[nH]c1ccc(Br)cc12	103.0	-5.4	3.4	i	9.0*	17.1*	2.6	8.8
N#Cc1cc2c(nc1SCC(=O)Nc1ccc(Cl)cc1)C1CCN2CC1	104.9	-1.9	1.4	i	9.2*	15.1*	19.6*	9.5
CCOCCCn1c(N)c(C(=O)Nc2sc3c(c2C(=O)OC)CCCC3)c2nc3ccccc3nc21	95.0	1.3	-2.4	i	8.3*	2.1	1.3	6.8
COC(=O)C1=C(c2ccccc2OCc2ccccc2)C[C@@H]2CC[C@H]1N2C(=O)NCc1ccc(OC)c(OC)c1	99.5	-2.7	nt	nt	-0.1	nt	nt	nt
CN(C)c1ccc(NC(=O)CN2C(=O)CN=C(c3ccccc3)c3cc(Cl)ccc32)cc1	100.6	1.2	-4.1	i	0.4	nt	nt	nt
NC(=O)OCCSc1nnc(-c2cccc(C(N)=S)c2)o1	105.3	-1.2	-5.6	i	16.1*	10.2*	0.9	-0.2
c1ccc2c(c1)Nc1ccccc1S2	93.8	1.2	-56.5	i	-0.5	nt	nt	nt
CCOC(=O)c1c(NC(=O)c2c(N)n(CCCOC)c3nc4ccccc4nc23)sc2c1CCCC2	98.9	-8.6	0.7	i	-0.5	nt	nt	nt
